ChEMBL document CHEMBL1157856, “Novel quinoline and naphthalene derivatives as potent antimycobacterial agents” (2010)

Columns and labels:
Assay type in all cases: functional
[1] = test system: Mycobacterium tuberculosis; assay: Antimycobacterial activity against Mycobacterium tuberculosis H37Rv at 6.25 ug/ml by BACTEC 460; details: for inhibition at 6.25 µg/mL: Mycobacterium tuberculosis, H37Rv
U-937 [2] = assay: Cytotoxicity against human U937 cells assessed as cell viability at 1 ug/ml after 72 hrs by MTT assay; details: U-937, 72 h, read-out: Activity
In short: (§1)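 U937 human monocytic cells seeded at 1 × 10⁵ cells/mL and allowed to adhere for 1 h at 37 °C under 5% CO₂. Non-adherent cells were rinsed off with RPMI 1640. Adherent cells were exposed in triplicate to compound, medium alone (live control) or 3% Tween 20 (dead control). MTT (5 mg/mL stock in PBS) was added for 3 h at 37 °C. Formazan was dissolved in 0.4 M HCl/isopropanol and A600 read. Values given as percent viability.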

U-937 [3] = assay: Cytotoxicity against human U937 cells assessed as cell viability at 10 ug/ml after 24 hrs by MTT assay; details: U-937, 24 h, read-out: Activity; in short: as §1
U-937 [4] = assay: Cytotoxicity against human U937 cells assessed as cell viability at 10 ug/ml after 72 hrs by MTT assay; details: U-937, 72 h, read-out: Activity; in short: as §1
U-937 [5] = assay: Cytotoxicity against human U937 cells assessed as cell viability at 1 ug/ml after 24 hrs by MTT assay; details: U-937, 24 h, read-out: Activity; in short: as §1

Structure (SMILES) | inhibition at 6.25 µg/mL [1] | also measured
Cc1cc(C(OCC(O)CNc2ncn[nH]2)c2ccncc2)c2cc(Br)ccc2n1 (stereo in doubt; 13) [1-(1H-1,2,4-TRIAZOL-5-YLAMINO)-3-((6-BROMO-2-METHYLQUINOLIN-4-YL)(PYRIDIN-4-YL)METHOXY)PROPAN-2-OL (STRUCTURAL MIX)] |  | inhibition (INH) [1]: 15%
Cc1cc(C(OCC(O)CN(C)CCO)c2ccncc2)c2cc(Br)ccc2n1 (stereo unspecified) | 13% | 
Cc1cc(C(OCC(O)CNCCN)c2ccncc2)c2cc(Br)ccc2n1 (stereo unspecified) | 5% | 
OC(COC(c1ccccc1)c1cccc2ccccc12)CN1CCN(c2cccc(C(F)(F)F)c2)CC1 (stereo unspecified) | 11% | 
Cc1cc(C(OCC(O)CNc2ncn[nH]2)c2ccncc2)c2cc(Br)ccc2n1 (stereo in doubt; 12) [1-(1H-1,2,4-TRIAZOL-5-YLAMINO)-3-((6-BROMO-2-METHYLQUINOLIN-4-YL)(PYRIDIN-4-YL)METHOXY)PROPAN-2-OL (STRUCTURAL MIX)] | 22% | 
OC(COC(c1ccccc1)c1cccc2ccccc12)CN1CCN(Cc2ccccc2)CC1 (stereo unspecified) | 91% | viability at 1 µg/mL (U-937 [2]): 71%; viability at 10 µg/mL (U-937 [3]): 77%; viability at 10 µg/mL (U-937 [4]): 74%; viability at 1 µg/mL (U-937 [5]): 77%
COc1cccc(N2CCN(CC(O)COC(c3ccccc3)c3cccc4ccccc34)CC2)c1 (stereo unspecified) | 99% | viability at 1 µg/mL (U-937 [2]): 100%; viability at 10 µg/mL (U-937 [3]): 82%; viability at 10 µg/mL (U-937 [4]): 63%; viability at 1 µg/mL (U-937 [5]): 100%
Cc1cc(C(OCC(O)Cn2cccn2)c2ccncc2)c2cc(Br)ccc2n1 (stereo unspecified) | 9% | 
COCCNCC(O)COC(c1ccncc1)c1cc(C)nc2ccc(Br)cc12 (stereo unspecified) | 19% | 
OC(COC(c1ccccc1)c1cccc2ccccc12)CN1CCN(c2ccc(Cl)cc2)CC1 (stereo unspecified) | 5% | 
OC(COC(c1ccccc1)c1cccc2ccccc12)CN1CCN(C(c2ccccc2)c2ccccc2)CC1 (stereo unspecified) | 98% | viability at 1 µg/mL (U-937 [2]): 79%; viability at 10 µg/mL (U-937 [3]): 74%; viability at 10 µg/mL (U-937 [4]): 70%; viability at 1 µg/mL (U-937 [5]): 93%
Cc1cc(C(OCC(O)Cn2cncn2)c2ccncc2)c2cc(Br)ccc2n1 (stereo unspecified) | 10% | 
Cc1cc(C(OCC(O)CN2CCN(c3ccccn3)CC2)c2ccncc2)c2cc(Br)ccc2n1 (stereo unspecified) | 4% | 
Cc1cc(C(OCC(O)Cn2ccc(C)n2)c2ccncc2)c2cc(Br)ccc2n1 (stereo unspecified) | 8% | 
Cc1cc(C(OCC(O)Cn2ccnc2)c2ccncc2)c2cc(Br)ccc2n1 (stereo unspecified) | 7% | 
OC(COC(c1ccccc1)c1cccc2ccccc12)CN1CCN(c2ccc(F)cc2)CC1 (stereo unspecified) | 14% | 
OC(COC(c1ccccc1)c1cccc2ccccc12)CN1CCN(c2ccccn2)CC1 (stereo unspecified) | 23% | 
Cc1cc(C(OCC(O)CNc2nnn[nH]2)c2ccncc2)c2cc(Br)ccc2n1 (stereo unspecified) | 20% | 
COc1ccccc1N1CCN(CC(O)COC(c2ccccc2)c2cccc3ccccc23)CC1 (stereo unspecified) | 90% | viability at 1 µg/mL (U-937 [2]): 64%; viability at 10 µg/mL (U-937 [3]): 81%; viability at 10 µg/mL (U-937 [4]): 62%; viability at 1 µg/mL (U-937 [5]): 81%
OC(COC(c1ccccc1)c1cccc2ccccc12)CN1CCN(c2ccc(Cl)c(Cl)c2)CC1 (stereo unspecified) | 4% | 
